# In ChEMBL document CHEMBL1144306, “1-Hydroxyalkyl-3-phenylthioureas as novel HDL-elevating agents” (2005):
# What was measured:
# Format in all cases: functional
# Rattus norvegicus [1] = experiment: Effect on level of high density lipoprotein cholesterol (relative to untreated control) in cholesterol fed-male rats at 80 mg/kg/day
# Method in brief: (§1)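 Male Sprague–Dawley rats (groups of six) fed a cholic acid- and cholesterol-supplemented diet; compound mixed into the diet, given ad libitum for eight days. Lipoproteins were separated by ultracentrifugation, and cholesterol was measured by an enzymatic colorimetric method. Results are % change versus untreated controls, with significance at p < 0.05.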
# Rattus norvegicus [2] = experiment: Effect on level of apolipoprotein (Apo) AI (relative to untreated control) in cholesterol fed-male rats at 80 mg/kg/day
# Method in brief: (§2)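 Six male Sprague–Dawley rats per group, fed a cholic acid/cholesterol-supplemented diet, received compound in the diet ad libitum for eight days. Serum Apo A–I was measured by SDS-PAGE or by rat competition ELISA and reported as % change versus untreated controls (p < 0.05). Gemfibrozil was the internal positive control in each study.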
# Rattus norvegicus [3] = experiment: Effect on level of total cholesterol (relative to untreated control) in cholesterol fed-male rats at 80 mg/kg/day; method in brief: as §1
# Rattus norvegicus [4] = experiment: Effect on level of triglyceride in (relative to untreated control) in cholesterol fed-male rats at 80 mg/kg/day
# Method in brief: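 Compound given in diet ad libitum for eight days to groups of six male Sprague–Dawley rats on a cholic acid and cholesterol-supplemented diet. Serum triglycerides expressed as % change relative to untreated controls, with significance at p < 0.05. Gemfibrozil served as internal positive control within each study.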
# Rattus norvegicus [5] = experiment: Effect on change in body weight gain (relative to untreated control) in cholesterol fed-male rats at 80 mg/kg/day
# Method in brief: (§3)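 Male Sprague–Dawley rats, six per group, on a cholic acid- and cholesterol-supplemented diet. Compounds were mixed into the diet and given ad libitum for eight days. Change in body weight gain is expressed as a percentage of untreated controls. Significance was set at p < 0.05 versus untreated controls.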
# Rattus norvegicus [6] = experiment: Effect on level of high density lipoprotein cholesterol (relative to untreated control) in cholesterol fed-male rats at 75 mg/kg/day; method in brief: as §1
# Rattus norvegicus [7] = experiment: Effect on level of apolipoprotein (Apo) AI (relative to untreated control) in cholesterol fed-male rats at 75 mg/kg/day; method in brief: as §2
# Rattus norvegicus [8] = experiment: Effect on level of total cholesterol (relative to untreated control) in cholesterol fed-male rats at 75 mg/kg/day; method in brief: as §1
# Rattus norvegicus [9] = experiment: Effect on level of triglyceride in (relative to untreated control) in cholesterol fed-male rats at 75 mg/kg/day
# Method in brief: (§4)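 Serum triglycerides were measured in groups of six male Sprague–Dawley rats on a cholic acid/cholesterol-supplemented diet. Compound was dosed in the diet, ad libitum, for eight days. Results are % change relative to untreated controls, with significance at p < 0.05.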
# Rattus norvegicus [10] = experiment: Effect on change in body weight gain (relative to untreated control) in cholesterol fed-male rats at 75 mg/kg/day; method in brief: as §3
# Rattus norvegicus [11] = experiment: Effect on change in body weight gain (relative to untreated control) in cholesterol fed-male rats at 66 mg/kg/day; method in brief: as §3
# Rattus norvegicus [12] = experiment: Effect on level of triglyceride in (relative to untreated control) in cholesterol fed-male rats at 66 mg/kg/day; method in brief: as §4
# Rattus norvegicus [13] = experiment: Effect on level of apolipoprotein (Apo) AI (relative to untreated control) in cholesterol fed-male rats at 66 mg/kg/day; method in brief: as §2
# Rattus norvegicus [14] = experiment: Effect on level of total cholesterol (relative to untreated control) in cholesterol fed-male rats at 66 mg/kg/day; method in brief: as §1
# Rattus norvegicus [15] = experiment: Effect on level of high density lipoprotein cholesterol (relative to untreated control) in cholesterol fed-male rats at 66 mg/kg/day; method in brief: as §1
# Rattus norvegicus [16] = experiment: Effect on level of triglyceride in (relative to untreated control) in cholesterol fed-male rats at 67 mg/kg/day; method in brief: as §4
# Rattus norvegicus [17] = experiment: Effect on level of high density lipoprotein cholesterol (relative to untreated control) in cholesterol fed-male rats at 67 mg/kg/day; method in brief: as §1
# Rattus norvegicus [18] = experiment: Effect on level of apolipoprotein (Apo) AI (relative to untreated control) in cholesterol fed-male rats at 67 mg/kg/day; method in brief: as §2
# Rattus norvegicus [19] = experiment: Effect on level of total cholesterol (relative to untreated control) in cholesterol fed-male rats at 67 mg/kg/day; method in brief: as §1
# Rattus norvegicus [20] = experiment: Effect on change in body weight gain (relative to untreated control) in cholesterol fed-male rats at 67 mg/kg/day; method in brief: as §3
# Rattus norvegicus [21] = experiment: Effect on change in body weight gain (relative to untreated control) in cholesterol fed-male rats at 42 mg/kg/day; method in brief: as §3
# Rattus norvegicus [22] = experiment: Effect on level of apolipoprotein (Apo) AI (relative to untreated control) in cholesterol fed-male rats at 42 mg/kg/day; method in brief: as §2
# Rattus norvegicus [23] = experiment: Effect on level of high density lipoprotein cholesterol (relative to untreated control) in cholesterol fed-male rats at 42 mg/kg/day
# Method in brief: (§5)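 Cholic acid/cholesterol-fed male Sprague–Dawley rats (n = 6 per group) were dosed via diet ad libitum for eight days. Lipoproteins were separated by ultracentrifugation and HDL cholesterol was quantified by an enzymatic colorimetric method. Values are % change relative to untreated controls, with significance at p < 0.05. Gemfibrozil was the internal positive control.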
# Rattus norvegicus [24] = experiment: Effect on level of triglyceride in (relative to untreated control) in cholesterol fed-male rats at 42 mg/kg/day; method in brief: as §4
# Rattus norvegicus [25] = experiment: Effect on level of total cholesterol (relative to untreated control) in cholesterol fed-male rats at 42 mg/kg/day; method in brief: as §1
# Rattus norvegicus [26] = experiment: Effect on level of high density lipoprotein cholesterol (relative to untreated control) in cholesterol fed-male rats at 63 mg/kg/day; method in brief: as §1
# Rattus norvegicus [27] = experiment: Effect on level of apolipoprotein (Apo) AI (relative to untreated control) in cholesterol fed-male rats at 63 mg/kg/day; method in brief: as §2
# Rattus norvegicus [28] = experiment: Effect on level of triglyceride in (relative to untreated control) in cholesterol fed-male rats at 63 mg/kg/day; method in brief: as §4
# Rattus norvegicus [29] = experiment: Effect on level of total cholesterol (relative to untreated control) in cholesterol fed-male rats at 63 mg/kg/day; method in brief: as §1
# Rattus norvegicus [30] = experiment: Effect on change in body weight gain (relative to untreated control) in cholesterol fed-male rats at 63 mg/kg/day; method in brief: as §3
# Rattus norvegicus [31] = experiment: Effect on level of total cholesterol (relative to untreated control) in cholesterol fed-male rats at 36 mg/kg/day; method in brief: as §1
# Rattus norvegicus [32] = experiment: Effect on change in body weight gain (relative to untreated control) in cholesterol fed-male rats at 36 mg/kg/day; method in brief: as §3
# Rattus norvegicus [33] = experiment: Effect on level of high density lipoprotein cholesterol (relative to untreated control) in cholesterol fed-male rats at 36 mg/kg/day; method in brief: as §5
# Rattus norvegicus [34] = experiment: Effect on level of apolipoprotein (Apo) AI (relative to untreated control) in cholesterol fed-male rats at 36 mg/kg/day; method in brief: as §2
# Rattus norvegicus [35] = experiment: Effect on level of triglyceride in (relative to untreated control) in cholesterol fed-male rats at 36 mg/kg/day; method in brief: as §4
# Rattus norvegicus [36] = experiment: Effect on change in body weight gain (relative to untreated control) in cholesterol fed-male rats at 68 mg/kg/day; method in brief: as §3
# Rattus norvegicus [37] = experiment: Effect on level of total cholesterol (relative to untreated control) in cholesterol fed-male rats at 68 mg/kg/day; method in brief: as §1
# Rattus norvegicus [38] = experiment: Effect on level of high density lipoprotein cholesterol (relative to untreated control) in cholesterol fed-male rats at 68 mg/kg/day; method in brief: as §1
# Rattus norvegicus [39] = experiment: Effect on level of apolipoprotein (Apo) AI (relative to untreated control) in cholesterol fed-male rats at 68 mg/kg/day; method in brief: as §2
# Rattus norvegicus [40] = experiment: Effect on level of triglyceride in (relative to untreated control) in cholesterol fed-male rats at 68 mg/kg/day; method in brief: as §4
# Rattus norvegicus [41] = experiment: Effect on level of high density lipoprotein cholesterol (relative to untreated control) in cholesterol fed-male rats at 50 mg/kg/day; method in brief: as §5
# Rattus norvegicus [42] = experiment: Effect on level of triglyceride in (relative to untreated control) in cholesterol fed-male rats at 50 mg/kg/day; method in brief: as §4
# Rattus norvegicus [43] = experiment: Effect on change in body weight gain (relative to untreated control) in cholesterol fed-male rats at 50 mg/kg/day; method in brief: as §3
# Rattus norvegicus [44] = experiment: Effect on level of apolipoprotein (Apo) AI (relative to untreated control) in cholesterol fed-male rats at 50 mg/kg/day; method in brief: as §2
# Rattus norvegicus [45] = experiment: Effect on level of total cholesterol (relative to untreated control) in cholesterol fed-male rats at 50 mg/kg/day; method in brief: as §1
smiles,measurement,setting,value
Cc1ccc(Cl)cc1/N=C(\S)NC(C)(C)CO,Activity,Rattus norvegicus [1],58%
same,Activity,Rattus norvegicus [2],23%
same,Activity,Rattus norvegicus [3],-13%
same,Activity,Rattus norvegicus [4],-15%
same,Activity,Rattus norvegicus [5],-23%
Cc1ccc(Cl)cc1N/C(S)=N/[C@H](C)CO,Activity,Rattus norvegicus [6],13%
same,Activity,Rattus norvegicus [7],6%
same,Activity,Rattus norvegicus [8],85%
same,Activity,Rattus norvegicus [9],-23%
same,Activity,Rattus norvegicus [10],-4%
OCC/N=C(\S)Nc1cccc(Cl)c1,Activity,Rattus norvegicus [11],-70%
same,Activity,Rattus norvegicus [12],-31%
same,Activity,Rattus norvegicus [13],43%
same,Activity,Rattus norvegicus [14],30%
same,Activity,Rattus norvegicus [15],79%
Cc1c(Cl)cccc1/N=C(\S)NCCO,Activity,Rattus norvegicus [16],-16%
same,Activity,Rattus norvegicus [17],63%
same,Activity,Rattus norvegicus [18],27%
same,Activity,Rattus norvegicus [19],10%
same,Activity,Rattus norvegicus [20],-56%
Cc1cc(Cl)ccc1/N=C(\S)NCCO,Activity,Rattus norvegicus [21],-229%
same,Activity,Rattus norvegicus [22],18%
same,Activity,Rattus norvegicus [23],53%
same,Activity,Rattus norvegicus [24],-8%
same,Activity,Rattus norvegicus [25],17%
Cc1ccc(Cl)cc1/N=C(\S)N(C)CCO,Activity,Rattus norvegicus [6],100%
same,Activity,Rattus norvegicus [7],40%
same,Activity,Rattus norvegicus [8],29%
same,Activity,Rattus norvegicus [9],-47%
same,Activity,Rattus norvegicus [10],-31%
Cc1ccc(C)c(N/C(S)=N/CCO)c1,Activity,Rattus norvegicus [26],62%
same,Activity,Rattus norvegicus [27],0%
same,Activity,Rattus norvegicus [28],-32%
same,Activity,Rattus norvegicus [29],32%
same,Activity,Rattus norvegicus [30],-117%
Cc1ccc(Cl)cc1/N=C(\S)NCCS,Activity,Rattus norvegicus [31],8%
same,Activity,Rattus norvegicus [32],-20%
same,Activity,Rattus norvegicus [33],25%
same,Activity,Rattus norvegicus [34],10%
same,Activity,Rattus norvegicus [35],-3%
OCC/N=C(\S)Nc1cc(Cl)ccc1Cl,Activity,Rattus norvegicus [36],-66%
same,Activity,Rattus norvegicus [37],21%
same,Activity,Rattus norvegicus [38],71%
same,Activity,Rattus norvegicus [39],36%
same,Activity,Rattus norvegicus [40],-13%
Cc1ccc(C)c(OCCCC(C)(C)C(=O)O)c1 [GEMFIBROZIL],Activity,Rattus norvegicus [41],104%
same,Activity,Rattus norvegicus [42],-29%
same,Activity,Rattus norvegicus [43],2%
same,Activity,Rattus norvegicus [44],54%
same,Activity,Rattus norvegicus [45],-23%
